Experimental data as given in ChEMBL document CHEMBL4004835, “Discovery of Novel Disruptor of Silencing Telomeric 1-Like (DOT1L) Inhibitors using a Target-Specific Scoring Function for the (S)-Adenosyl-l-methionine (SAM)-Dependent Methyltransferase Family” (J Med Chem, 2017).
The source made the active and inactive calls. The calls are words filed in the database; no cut-off is given here.

What was measured:
MV4-11 [1] = test: Induction of apoptosis in human MV4-11 cells assessed as necrotic cells at 50 uM after 72 hrs by annexin V/FITC and propidium iodide staining-based flow cytometric analysis (reference value: 0.04 %); format: functional
HL-60 = test: Cytotoxicity against human HL60 cells assessed as reduction in cell viability after 72 hrs by alamar blue assay; format: functional, cell-based; conditions: HL-60, 72 h
Outline: (§1)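 Cells cultured in RPMI 1640 with 10% FBS and 1% penicillin/streptomycin, treated with a range of concentrations or equal DMSO, 37 °C, 5% CO2, 72 h. Viability read by alamar blue (ex 544/em 590 nm); percent proliferation and IC50 curve fitted.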

MV4-11 [2] = test: Induction of apoptosis in human MV4-11 cells assessed as necrotic cells at 25 uM after 72 hrs by annexin V/FITC and propidium iodide staining-based flow cytometric analysis (reference value: 0.04 %); format: functional
[3] = target: Histone-lysine N-methyltransferase, H3 lysine-36 specific (Homo sapiens) (UniProt Q96L73); test: Inhibition of NSD1 (unknown origin) at 50 and 100 uM preincubated for 15 mins followed by substrate and [3H]-SAM addition after 120 mins by MicroBeta counting
Outline: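 In modified Tris buffer, enzyme incubated 15 min at room temperature, then substrate and [3H]SAM added; stopped at 120 min with cold SAM; transferred to a 0.5% PEI-pretreated GF/B plate, washed 3× with water, read by MicroBeta.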

MV4-11 [4] = test: Induction of apoptosis in human MV4-11 cells assessed as necrotic cells at 12.5 uM after 72 hrs by annexin V/FITC and propidium iodide staining-based flow cytometric analysis (reference value: 0.04 %); format: functional
[5] = target: DNA (cytosine-5)-methyltransferase 1 (Homo sapiens) (UniProt P26358); test: Inhibition of DNMT1 (unknown origin) at 50 and 100 uM preincubated for 15 mins followed by poly(dI-DC) substrate and [3H]-SAM addition after 120 mins by liquid MicroBeta counting
Outline: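 In modified Tris buffer, enzyme preincubated 15 min at room temperature; poly(dI-dC) substrate and [3H]SAM added; 120 min at 37 °C; reaction transferred to 0.5% PEI-pretreated filter plates, vacuumed, read by MicroBeta; SAH as positive control.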

MV4-11 [6] = test: Induction of apoptosis in human MV4-11 cells assessed as early apoptotic cells at 50 uM after 72 hrs by annexin V/FITC and propidium iodide staining-based flow cytometric analysis (reference value: 5.66 %); format: functional
[7] = target: T1, Histone-lysine N-methyltransferase, H3 lysine-79 specific (Homo sapiens, UniProt Q8TEK3); test: Inhibition of N-terminal 6His-tagged human DOT1L (1 to 416 residues) expressed in Escherichia coli BL21(DE3) at 50 and 100 uM preincubated for 15 mins followed by [3H]-SAM addition measured after 120 mins by radioactive methylation assay
Outline: (§2)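 DOT1L and compound preincubated 15 min at room temperature; oligonucleosome and 3H-SAM added; reaction 120 min at room temperature, stopped with cold SAM; transferred to 0.5% PEI-pretreated filter plate, washed 3× with water, read by liquid scintillation counting.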
Target sequence in this assay (Q8TEK3 whole entry, looked up, the tested form may be a part): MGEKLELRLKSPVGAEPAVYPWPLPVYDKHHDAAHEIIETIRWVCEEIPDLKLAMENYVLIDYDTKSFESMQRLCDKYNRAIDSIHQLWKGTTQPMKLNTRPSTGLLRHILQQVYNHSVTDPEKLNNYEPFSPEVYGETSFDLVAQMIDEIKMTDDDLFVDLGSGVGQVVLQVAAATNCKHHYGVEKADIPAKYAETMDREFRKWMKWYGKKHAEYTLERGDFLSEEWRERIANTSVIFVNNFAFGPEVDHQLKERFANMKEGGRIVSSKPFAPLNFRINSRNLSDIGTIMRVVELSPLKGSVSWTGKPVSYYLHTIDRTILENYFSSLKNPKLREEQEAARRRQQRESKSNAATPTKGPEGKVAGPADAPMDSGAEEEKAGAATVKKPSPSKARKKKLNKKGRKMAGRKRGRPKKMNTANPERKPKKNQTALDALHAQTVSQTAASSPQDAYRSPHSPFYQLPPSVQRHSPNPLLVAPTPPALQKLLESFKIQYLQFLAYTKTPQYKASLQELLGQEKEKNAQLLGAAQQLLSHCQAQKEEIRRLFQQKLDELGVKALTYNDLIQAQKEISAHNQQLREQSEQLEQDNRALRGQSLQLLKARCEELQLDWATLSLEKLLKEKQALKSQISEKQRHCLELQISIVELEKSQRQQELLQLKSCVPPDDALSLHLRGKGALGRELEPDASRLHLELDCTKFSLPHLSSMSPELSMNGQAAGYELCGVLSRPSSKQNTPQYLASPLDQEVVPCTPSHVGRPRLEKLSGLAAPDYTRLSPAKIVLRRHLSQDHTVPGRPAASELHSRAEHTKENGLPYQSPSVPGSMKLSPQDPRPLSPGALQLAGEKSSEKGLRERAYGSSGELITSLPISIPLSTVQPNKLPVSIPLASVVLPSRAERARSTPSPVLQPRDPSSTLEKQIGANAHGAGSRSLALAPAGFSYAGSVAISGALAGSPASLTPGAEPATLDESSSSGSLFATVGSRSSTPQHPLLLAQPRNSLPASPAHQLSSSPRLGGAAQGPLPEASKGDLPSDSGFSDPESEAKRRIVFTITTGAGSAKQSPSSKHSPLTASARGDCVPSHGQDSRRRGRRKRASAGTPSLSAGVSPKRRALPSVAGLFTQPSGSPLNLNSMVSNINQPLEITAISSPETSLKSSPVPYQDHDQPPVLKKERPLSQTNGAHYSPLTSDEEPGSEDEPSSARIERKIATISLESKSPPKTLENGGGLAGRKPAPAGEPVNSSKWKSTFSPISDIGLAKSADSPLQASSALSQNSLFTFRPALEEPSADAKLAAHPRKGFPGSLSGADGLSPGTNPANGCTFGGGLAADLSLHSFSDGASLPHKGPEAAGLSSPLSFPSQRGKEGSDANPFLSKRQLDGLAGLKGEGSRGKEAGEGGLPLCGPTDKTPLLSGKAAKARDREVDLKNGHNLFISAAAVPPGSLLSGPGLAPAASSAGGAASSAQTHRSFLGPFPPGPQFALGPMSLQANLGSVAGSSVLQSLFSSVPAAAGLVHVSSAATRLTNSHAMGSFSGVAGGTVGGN

Kasumi 1 = test: Cytotoxicity against human Kasumi-1 cells assessed as reduction in cell viability after 72 hrs by alamar blue assay; format: functional, cell-based; conditions: Kasumi 1, 72 h; outline: as §1
MV4-11 [8] = test: Induction of apoptosis in human MV4-11 cells assessed as early apoptotic cells at 6.25 uM after 72 hrs by annexin V/FITC and propidium iodide staining-based flow cytometric analysis (reference value: 5.66 %); format: functional
MV4-11 [9] = test: Induction of cell cycle arrest in human MV4-11 cells assessed as accumulation at G2 phase at 12.5 uM after 48 hrs by propidium iodide/RNase-staining based flow cytometric analysis (reference value: 7.44 %); format: functional
Outline: (§3)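 MV4-11 cells (2 × 10^6) seeded in 12-well dishes, treated with different concentrations for 48 h, processed with a PI/RNase staining kit and analysed for cell-cycle distribution by FACSCalibur flow cytometry.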

MV4-11 [10] = test: Induction of cell cycle arrest in human MV4-11 cells assessed as accumulation at S phase at 50 uM after 48 hrs by propidium iodide/RNase-staining based flow cytometric analysis (reference value: 24.40 %); format: functional; outline: as §3
MV4-11 [11] = test: Induction of cell cycle arrest in human MV4-11 cells assessed as accumulation at G2 phase at 50 uM after 48 hrs by propidium iodide/RNase-staining based flow cytometric analysis (reference value: 7.44 %); format: functional; outline: as §3
MV4-11 [12] = test: Induction of apoptosis in human MV4-11 cells assessed as viable cells at 6.25 uM after 72 hrs by annexin V/FITC and propidium iodide staining-based flow cytometric analysis (reference value: 90.3 %); format: functional; conditions: MV4-11, 72 h, read-out: Activity
MV4-11 [13] = test: Induction of apoptosis in human MV4-11 cells assessed as late apoptotic cells at 6.25 uM after 72 hrs by annexin V/FITC and propidium iodide staining-based flow cytometric analysis (reference value: 4.02 %); format: functional
MV4-11 [14] = test: Induction of cell cycle arrest in human MV4-11 cells assessed as accumulation at G1 phase at 25 uM after 48 hrs by propidium iodide/RNase-staining based flow cytometric analysis (reference value: 68.16 %); format: functional; outline: as §3
[15] = target: T1, Histone-lysine N-methyltransferase, H3 lysine-79 specific; test: Inhibition of N-terminal 6His-tagged human DOT1L (1 to 416 residues) expressed in Escherichia coli BL21(DE3) at 50 uM using histone H3 as substrate preincubated for 15 mins followed by SAM addition measured after 60 mins by AlphaLISA assay
Outline: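 DOT1L (80 nM final) preincubated with compound 15 min at 25 °C; SAM 1 mM and oligonucleosomes 0.25 ng/μL added in 50 mM Tris-HCl pH 8.0, 150 mM NaCl, 3 mM MgCl2, 0.1% BSA, 60 min at 25 °C; stopped with high-salt buffer; H3K79me2 detected with anti-H3 acceptor beads, biotinylated antibody, then streptavidin donor beads.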
Target sequence in this assay (Q8TEK3 whole entry, looked up, the tested form may be a part): as above

[16] = target: T1, Histone-lysine N-methyltransferase, H3 lysine-79 specific; test: Inhibition of N-terminal 6His-tagged human DOT1L (1 to 416 residues) expressed in Escherichia coli BL21(DE3) at preincubated for 15 mins followed by [3H]-SAM addition measured after 120 mins by radioactive methylation assay; outline: as §2
Target sequence in this assay (Q8TEK3 whole entry, the tested form may be a part): as the sequence (Q8TEK3 whole entry, looked up, the tested form may be a part) above

Chain of DNA (cytosine-5)-methyltransferase 1 (Homo sapiens) (P26358 whole entry): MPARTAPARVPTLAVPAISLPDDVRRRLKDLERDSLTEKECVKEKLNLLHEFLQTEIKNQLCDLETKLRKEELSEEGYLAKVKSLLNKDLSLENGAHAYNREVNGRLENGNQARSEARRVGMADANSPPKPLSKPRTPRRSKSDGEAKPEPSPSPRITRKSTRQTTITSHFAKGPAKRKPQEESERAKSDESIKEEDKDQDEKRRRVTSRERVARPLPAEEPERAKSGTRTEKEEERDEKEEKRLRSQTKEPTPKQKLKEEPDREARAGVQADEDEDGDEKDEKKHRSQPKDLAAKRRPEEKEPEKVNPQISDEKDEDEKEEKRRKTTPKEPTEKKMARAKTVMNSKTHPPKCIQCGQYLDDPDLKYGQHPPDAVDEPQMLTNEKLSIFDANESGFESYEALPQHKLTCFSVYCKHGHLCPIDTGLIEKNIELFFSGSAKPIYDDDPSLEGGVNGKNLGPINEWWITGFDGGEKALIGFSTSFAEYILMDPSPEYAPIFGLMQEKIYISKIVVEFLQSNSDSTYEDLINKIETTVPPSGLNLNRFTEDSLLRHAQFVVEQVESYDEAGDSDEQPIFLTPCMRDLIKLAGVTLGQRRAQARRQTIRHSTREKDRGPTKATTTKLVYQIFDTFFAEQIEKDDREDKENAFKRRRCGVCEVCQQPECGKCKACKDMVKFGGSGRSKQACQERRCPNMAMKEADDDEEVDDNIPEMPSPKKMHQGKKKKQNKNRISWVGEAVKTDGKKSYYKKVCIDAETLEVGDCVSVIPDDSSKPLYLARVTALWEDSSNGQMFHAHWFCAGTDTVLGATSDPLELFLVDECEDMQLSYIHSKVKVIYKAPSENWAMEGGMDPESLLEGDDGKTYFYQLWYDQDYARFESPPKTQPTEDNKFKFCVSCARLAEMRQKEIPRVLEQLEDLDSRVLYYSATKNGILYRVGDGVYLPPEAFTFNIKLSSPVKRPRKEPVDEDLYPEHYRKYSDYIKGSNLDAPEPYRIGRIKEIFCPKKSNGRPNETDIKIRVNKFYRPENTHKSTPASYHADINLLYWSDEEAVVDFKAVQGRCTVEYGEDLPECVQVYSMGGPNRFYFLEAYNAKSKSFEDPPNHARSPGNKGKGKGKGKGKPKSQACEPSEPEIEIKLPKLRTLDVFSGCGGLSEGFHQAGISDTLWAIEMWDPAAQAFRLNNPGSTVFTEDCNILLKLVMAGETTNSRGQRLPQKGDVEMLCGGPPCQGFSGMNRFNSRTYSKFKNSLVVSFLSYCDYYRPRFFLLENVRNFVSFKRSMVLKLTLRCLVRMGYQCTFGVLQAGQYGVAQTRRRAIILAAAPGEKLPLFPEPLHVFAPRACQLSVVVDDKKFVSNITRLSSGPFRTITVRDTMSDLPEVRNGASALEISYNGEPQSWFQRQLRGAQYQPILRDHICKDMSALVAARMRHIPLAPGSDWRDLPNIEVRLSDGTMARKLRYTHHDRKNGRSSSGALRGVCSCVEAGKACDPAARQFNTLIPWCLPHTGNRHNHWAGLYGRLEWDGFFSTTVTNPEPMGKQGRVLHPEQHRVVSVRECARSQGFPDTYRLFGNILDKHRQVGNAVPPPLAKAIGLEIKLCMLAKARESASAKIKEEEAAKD

Structure (SMILES): Fc1cccc(-c2nn3c(Cn4nnc5ccccc54)nnc3s2)c1
- Activity (MV4-11 [1]): 0.28%
- IC50 (HL-60): > 200 µM
- Activity (MV4-11 [2]): 1.6%
- inhibition [3]: < 40%
- Activity (MV4-11 [4]): 3.8%
- inhibition [5]: < 40%
- Activity (MV4-11 [6]): 55.2%
- inhibition [7]: Active
- IC50 (Kasumi 1): > 200 µM
- Activity (MV4-11 [8]): 49.5%
- Activity (MV4-11 [9]): 4.35%
- Activity (MV4-11 [10]): 17.76%
- Activity (MV4-11 [11]): 0%
- viability at 6.25 µM (MV4-11 [12]): 24.2%
- Activity (MV4-11 [13]): 25%
- Activity (MV4-11 [14]): 83.18%
- inhibition [15]: > 40%
- IC50 [16]: 8.29 µM
